ChEMBL document CHEMBL4689842, “EUbOPEN Chemogenomics Library wave 1” (2021)
“And” between values parts separate entries of the source, which are not always exact repeats. Equal values may be shown once.

Test system: Fibroblast
Experiment: Multiplex assay against human fibroblast
Format: toxicity, cell-based
Details: 10 µM, compound concentration 10 uM
Method in brief: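 Values for tubulin, mitochondrial-mass and membrane-permeability phenotypes are per cents of cells with healthy nuclei. These cells were identified by CellPathfinder machine-learning gating of live cells that had been stained at seeding with Hoechst33342, BioTracker Green Microtubule Cytoskeleton Dye, MitoTracker Red and Annexin V Alexa Fluor 680 and imaged on a CQ1 microscope at 37°C and 5% CO2 after compound addition. The gating first set Hoechst high-intensity objects apart from normal cells, then split normal cells into healthy, pyknosed or fragmented nuclei, and pyknosed cells into mitotic or apoptotic.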

Question: `COc1cc(N2CCC(N3CCN(C)CC3)CC2)ccc1Nc1ncnc(Nc2ccccc2S(=O)(=O)C(C)C)n1` [ASP-3026] was tested. Which “Population Apoptotic (%)” value (12 h, replicate 1) did it give?
Answer: The value was 72% and 66%.

Question: And the “Population Fragmented Nuclei (%)” value (12 h, replicate 1)?
Answer: The value was 30% and 23%.

Question: And the “Population Healthy Nuclei (%)” value (12 h, replicate 1)?
Answer: Its value is 55% and 60%.

Question: What about the “Population Hoechst High Intensity Objects (%)” value (12 h, replicate 1) of the same compound?
Answer: The value was 14% and 18%.

Question: What about the “Population Membrane Permeable-Phenotype (%)” value (12 h, replicate 1) of the same compound?
Answer: The value was 11% and 9%.

Question: And the “Population Mitochondria Different-Phenotype (%)” value (12 h, replicate 1)?
Answer: The value was 6% and 7%.

Question: And the “Population Mitotic Cells (%)” value (12 h, replicate 1)?
Answer: The value was 27% and 33%.

Question: And the “Population Normal (%)” value (12 h, replicate 1)?
Answer: The value was 85% and 81%.

Question: What about the “Population Pyknosed Nuclei (%)” value (12 h, replicate 1) of the same compound?
Answer: Its value is 13% and 16%.

Question: And the “Total Cell Count” value (12 h, replicate 1)?
Answer: The value was 252 and 249.

Question: What about the “Population Apoptotic (%)” value (12 h, replicate 2) of the same compound?
Answer: Its value is 80% and 100%.

Question: And the “Population Fragmented Nuclei (%)” value (12 h, replicate 2)?
Answer: Its value is 66% and 72%.

Question: And the “Population Healthy Nuclei (%)” value (12 h, replicate 2)?
Answer: The value was 24% and 21%.

Question: And the “Population Hoechst High Intensity Objects (%)” value (12 h, replicate 2)?
Answer: Its value is 38% and 53%.

Question: And the “Population Membrane Permeable-Phenotype (%)” value (12 h, replicate 2)?
Answer: The value was 8% and 18%.

Question: And the “Population Mitochondria Different-Phenotype (%)” value (12 h, replicate 2)?
Answer: Its value is 16% and 0%.

Question: And the “Population Mitotic Cells (%)” value (12 h, replicate 2)?
Answer: The value was 20% and 0%.

Question: And the “Population Normal (%)” value (12 h, replicate 2)?
Answer: Its value is 61% and 46%.

Question: And the “Population Pyknosed Nuclei (%)” value (12 h, replicate 2)?
Answer: Its value is 10% and 5%.

Question: And the “Total Cell Count” value (12 h, replicate 2)?
Answer: Its value is 81 and 110.

Question: And the “Population Apoptotic (%)” value (24 h, replicate 1)?
Answer: The value was 79%.

Question: What about the “Population Fragmented Nuclei (%)” value (24 h, replicate 1) of the same compound?
Answer: The value was 38% and 22%.

Question: And the “Population Healthy Nuclei (%)” value (24 h, replicate 1)?
Answer: The value was 50% and 63%.

Question: What about the “Population Hoechst High Intensity Objects (%)” value (24 h, replicate 1) of the same compound?
Answer: The value was 18% and 16%.

Question: What about the “Population Membrane Permeable-Phenotype (%)” value (24 h, replicate 1) of the same compound?
Answer: The value was 15% and 7%.

Question: What about the “Population Mitochondria Different-Phenotype (%)” value (24 h, replicate 1) of the same compound?
Answer: Its value is 1% and 3%.

Question: And the “Population Mitotic Cells (%)” value (24 h, replicate 1)?
Answer: Its value is 20%.

Question: And the “Population Normal (%)” value (24 h, replicate 1)?
Answer: The value was 81% and 83%.

Question: And the “Population Pyknosed Nuclei (%)” value (24 h, replicate 1)?
Answer: Its value is 11% and 14%.

Question: And the “Total Cell Count” value (24 h, replicate 1)?
Answer: Its value is 260 and 264.

Question: What about the “Population Apoptotic (%)” value (24 h, replicate 2) of the same compound?
Answer: The value was 50% and 100%.

Question: And the “Population Fragmented Nuclei (%)” value (24 h, replicate 2)?
Answer: The value was 76% and 67%.

Question: What about the “Population Healthy Nuclei (%)” value (24 h, replicate 2) of the same compound?
Answer: Its value is 18% and 28%.

Question: And the “Population Hoechst High Intensity Objects (%)” value (24 h, replicate 2)?
Answer: The value was 45% and 53%.

Question: What about the “Population Membrane Permeable-Phenotype (%)” value (24 h, replicate 2) of the same compound?
Answer: Its value is 14% and 26%.

Question: And the “Population Normal (%)” value (24 h, replicate 2)?
Answer: Its value is 54% and 46%.

Question: What about the “Population Pyknosed Nuclei (%)” value (24 h, replicate 2) of the same compound?
Answer: The value was 5% and 3%.

Question: What about the “Total Cell Count” value (24 h, replicate 2) of the same compound?
Answer: The value was 70 and 112.
